These results are taken from ChEMBL document CHEMBL1141689, “Synthesis and biological evaluation of 2-amino-3-(3',4',5'-trimethoxybenzoyl)-6-substituted-4,5,6,7-tetrahydrothieno[2,3-c]pyridine derivatives as antimitotic agents and inhibitors of tubulin polymerization” (Bioorg Med Chem Lett, 2008).

One experiment relates to L1210. As to the kind of experiment: Antiproliferative activity against mouse L1210 cells. In kind it is functional, cell-based.
For a further experiment, the system named is FM3A. As to the kind of experiment: Antiproliferative activity against mouse FM3A cells. It counts as functional, cell-based.
Experiment [1] in a line: Antiproliferative activity against human Molt4/C8 cells. In kind it is functional, cell-based. The settings on record: MOLT-4.
The next experiment deals with CCRF-CEM. Nature of the experiment: Antiproliferative activity against human CEM cells. It counts as cell-based.
The species entered for experiment [2] is Bos taurus. As to the kind of experiment: Displacement of [3H]colchicine from bovine brain tubulin at 5 uM. In general terms: Displacement assays read how much labelled ligand stays bound in the presence of the test substance.
Experiment [3] relates to K562. Nature of the experiment: Cell cycle arrest in human K562 cells assessed as accumulation at G0/G1 phase at 500 nM after 24 hrs using propidium iodide staining by flow cytometry. In kind it is functional. An outline of the steps:
(§1)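 K562 leukaemia cells were cultured 24 h with compound or without compound as a control, then washed once in ice-cold PBS. They were resuspended at 1 × 10^6/mL in hypotonic propidium iodide (50 μg/mL) in 0.1% sodium citrate with 0.03% (v/v) Nonidet P-40 and incubated 30 min. DNA content was read by flow cytometry as single-parameter histograms, and cell-cycle phase distribution was modelled from them.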
Background: Flow cytometry measures light scatter and fluorescence of single cells or particles in a stream.

In experiment [4] the test system is K562. As to the kind of experiment: Cell cycle arrest in human K562 cells assessed as accumulation at S phase at 500 nM after 24 hrs using propidium iodide staining by flow cytometry. It counts as functional. An outline of the steps:
as §1

The subject of experiment [5] is K562. As to the kind of experiment: Cell cycle arrest in human K562 cells assessed as accumulation at G2/M phase at 500 nM after 24 hrs using propidium iodide staining by flow cytometry. It counts as functional. An outline of the steps: as §1
For experiment [6], the system named is K562. As to the kind of experiment: Cell cycle arrest in human K562 cells assessed as accumulation at sub G0/G1 phase at 500 nM after 24 hrs using propidium iodide staining by flow cytometry. It counts as functional. An outline of the steps:
as §1

Experiment [7] is filed under the species Bos taurus. As to the kind of experiment: Displacement of [3H]colchicine from bovine brain tubulin at 1 uM.
Experiment [8] in a line: Inhibition of tubulin polymerization.
Experiment [9] relates to K562. As to the kind of experiment: Cell cycle arrest in human K562 cells assessed as accumulation at G0/G1 phase at 70 nM after 24 hrs using propidium iodide staining by flow cytometry. It counts as functional.
In experiment [10] the test system is K562. Nature of the experiment: Cell cycle arrest in human K562 cells assessed as accumulation at S phase at 70 nM after 24 hrs using propidium iodide staining by flow cytometry. It counts as functional.
The subject of experiment [11] is K562. As to the kind of experiment: Cell cycle arrest in human K562 cells assessed as accumulation at G2/M phase at 70 nM after 24 hrs using propidium iodide staining by flow cytometry. It counts as functional.
The subject of experiment [12] is K562. As to the kind of experiment: Cell cycle arrest in human K562 cells assessed as accumulation at sub G0/G1 phase at 70 nM after 24 hrs using propidium iodide staining by flow cytometry. It counts as functional.
Experiment [13] concerns K562. Nature of the experiment: Cell cycle arrest in human K562 cells assessed as accumulation at G0/G1 phase at 80 nM after 24 hrs using propidium iodide staining by flow cytometry. It counts as functional. An outline of the steps:
as §1

Experiment [14] has as its system K562. As to the kind of experiment: Cell cycle arrest in human K562 cells assessed as accumulation at S phase at 80 nM after 24 hrs using propidium iodide staining by flow cytometry. It counts as functional. The procedure, abridged:
as §1

Experiment [15] deals with K562. As to the kind of experiment: Cell cycle arrest in human K562 cells assessed as accumulation at G2/M phase at 80 nM after 24 hrs using propidium iodide staining by flow cytometry. It counts as functional. An outline of the steps:
as §1

For experiment [16], the system named is K562. Nature of the experiment: Cell cycle arrest in human K562 cells assessed as accumulation at sub G0/G1 phase at 80 nM after 24 hrs using propidium iodide staining by flow cytometry. In kind it is functional. An outline of the steps: as §1

pIC50: −log10 of the molar value.

Broadly, the pIC50 is the negative decadic logarithm of the IC50, by convention in mol/L. A low value points to a high IC50. Turning to `COc1cc(C(=O)c2c(N)sc3c2CCN(Cc2ccccc2)C3)cc(OC)c1OC`, the negative logarithm of the IC50 (pIC50) (in the experiment with L1210; with FM3A; in [1]; with CCRF-CEM) was < 5.00 each time.

Turning to `COc1cc(C(=O)c2c(N)sc3c2CCN(C(=O)Nc2ccccc2)C3)cc(OC)c1OC`, the pIC50 (in the experiment with L1210; in the experiment on FM3A; in [1]; in the experiment on CCRF-CEM) was < 5.00 each time.

`CCCCNC(=O)N1CCc2c(sc(N)c2C(=O)c2cc(OC)c(OC)c(OC)c2)C1`: the pIC50 (in the experiment on L1210; in the experiment with FM3A; in experiment [1]; with CCRF-CEM) was < 5.00 in each case.

`COc1cc(C(=O)c2c(N)sc3cnccc23)cc(OC)c1OC`: the pIC50 was 6.43 in the experiment on L1210, 6.40 in the experiment on FM3A, 6.47 in [1] and 6.00 with CCRF-CEM. Further, the Activity is 27% in the experiment filed under Bos taurus [2]; 19% with K562 [3]; 27% with K562 [4]; 54% with K562 [5]; 14% with K562 [6].

Consider `CCN1CCc2c(sc(N)c2C(=O)c2cc(OC)c(OC)c(OC)c2)C1`, for which the pIC50 in the experiment on L1210 was 5.68; in the experiment on FM3A it was 5.72; in [1], 5.74; in the experiment with CCRF-CEM, 5.77.

`CNC(=S)N1CCc2c(sc(N)c2C(=O)c2cc(OC)c(OC)c(OC)c2)C1`: the pIC50 in the experiment on L1210 was 5.31; with FM3A, 5.55; in experiment [1] it was 5.80; in the experiment with CCRF-CEM it was 5.74.

Turning to `COc1cc(C(=O)c2c(N)sc3c2CCN(C(=O)NC(C)C)C3)cc(OC)c1OC`, the pIC50 (in the experiment on L1210; in the experiment with FM3A; in experiment [1]; in the experiment with CCRF-CEM) was < 5.00 each time.

Take `COc1cc(C(=O)c2c(N)sc3c2CCN(C(=O)Oc2ccccc2)C3)cc(OC)c1OC`: the pIC50 (with L1210; in the experiment with FM3A; in experiment [1]; in the experiment with CCRF-CEM) was < 5.00 throughout.

As for `COc1ccc(/C=C\c2cc(OC)c(OC)c(OC)c2)cc1O` [COMBRETASTATIN A4], the pIC50 in experiment [1] is 8.80. Also, the Activity in the experiment filed under Bos taurus [7] is 90%; in the experiment filed under Bos taurus [2], 99%.

With `COc1cc(C(=O)c2c(N)sc3c2CCN(C)C3)cc(OC)c1OC`, the pIC50 (with L1210; in the experiment on FM3A; in experiment [1]; in the experiment on CCRF-CEM) was < 5.00 each time.

Take `COc1cc(C(=O)c2c(N)sc3c2CCN(C(=O)OCC(C)C)C3)cc(OC)c1OC`: the negative logarithm of the IC50 (pIC50) (with L1210; in the experiment on FM3A; in experiment [1]; with CCRF-CEM) was < 5.00 in each case.

Turning to `COc1cc(C(=O)c2c(N)sc3c2CCN(C(=O)NCc2ccccc2)C3)cc(OC)c1OC`, the pIC50 (in the experiment with L1210; with FM3A; in experiment [1]; in the experiment with CCRF-CEM) was < 5.00 throughout.

`COc1cc(C(=O)c2c(N)sc3c2CCN(C(C)=O)C3)cc(OC)c1OC`: the pIC50 was 5.41 in the experiment with L1210, 5.92 with FM3A, 5.96 in experiment [1] and 5.85 with CCRF-CEM.

`CCCOC(=O)N1CCc2c(sc(N)c2C(=O)c2cc(OC)c(OC)c(OC)c2)C1`: the pIC50 in the experiment with L1210 was 5.96; in the experiment with FM3A, 5.85; in experiment [1] it was 6.33; in the experiment on CCRF-CEM, 5.92.

With `COc1cc(C(=O)c2c(N)sc3c2CCN(C(=S)NC2CCCCC2)C3)cc(OC)c1OC`, the results for the pIC50 (in the experiment on L1210; with FM3A; in experiment [1]) were 5.96, 5.85 and 6.12, respectively.

As to `COc1cc(C(=O)c2c(N)sc3ccccc23)cc(OC)c1OC`, the pIC50 in the experiment with L1210 is 7.05; in the experiment with FM3A it was 7.00; in experiment [1], 7.14; with CCRF-CEM, 7.13; in [8] it was 5.72. Also, the Activity in the experiment filed under Bos taurus [7] is 25%; in the experiment filed under Bos taurus [2], 71%.

For `COc1cc(C(=O)c2c(N)sc3c2CCN(C(=O)OC(C)(C)C)C3)cc(OC)c1OC`, the pIC50 (with L1210; in the experiment with FM3A; in [1]; in the experiment with CCRF-CEM) was < 5.00 in each case.

Turning to `CCNC(=S)N1CCc2c(sc(N)c2C(=O)c2cc(OC)c(OC)c(OC)c2)C1`, the pIC50 in the experiment with L1210 is 5.17; in the experiment on FM3A, 5.16; in experiment [1], 5.32; in the experiment on CCRF-CEM, 5.17.

Turning to `COc1cc(C(=O)c2c(N)sc3c2CCN(C(=S)NC(C)C)C3)cc(OC)c1OC`, the negative logarithm of the IC50 (pIC50) (in the experiment on L1210; with FM3A; in experiment [1]; with CCRF-CEM) was < 5.00 throughout.

`COC(=O)N1CCc2c(sc(N)c2C(=O)c2cc(OC)c(OC)c(OC)c2)C1`: the negative logarithm of the IC50 (pIC50) in the experiment on L1210 is 7.60; in the experiment on FM3A, 7.34; in experiment [1] it was 7.35; in the experiment with CCRF-CEM, 7.05; in experiment [8], 6.22. Besides, the Activity was determined as 71% in the experiment listed under Bos taurus [7]; 84% in the experiment filed under Bos taurus [2]; 34% in the experiment on K562 [9]; 33% with K562 [10]; 33% with K562 [11]; 11% in the experiment on K562 [12].

For `CCCN1CCc2c(sc(N)c2C(=O)c2cc(OC)c(OC)c(OC)c2)C1`, the pIC50 (in the experiment with L1210; with FM3A; in experiment [1]; in the experiment with CCRF-CEM) was < 5.00 throughout.

`COc1cc(C(=O)c2c(N)sc3c2CCN(C(=O)OCc2ccccc2)C3)cc(OC)c1OC`: the pIC50 in the experiment with L1210 was < 5.00; with FM3A, < 5.00; in experiment [1], 5.12; in the experiment on CCRF-CEM it was 5.08.

Turning to `CCOC(=O)N1CCc2c(sc(N)c2C(=O)c2cc(OC)c(OC)c(OC)c2)C1`, the negative-log IC50 (pIC50) is 7.02 in the experiment with L1210; 7.24 in the experiment on FM3A; 6.54 in experiment [1]; 6.36 in the experiment on CCRF-CEM; 6.22 in [8]. Also, the Activity came to 67% in the experiment listed under Bos taurus [7]; 82% in the experiment listed under Bos taurus [2]; 30% in the experiment with K562 [13]; 30% in the experiment with K562 [14]; 40% in the experiment on K562 [15]; 10% with K562 [16].

Regarding `COc1cc(C(=O)c2c(N)sc3c2CCN(C(=S)NC(C)(C)C)C3)cc(OC)c1OC`, the pIC50 (with L1210; with FM3A; in experiment [1]; in the experiment with CCRF-CEM) was < 5.00 in each case.

`COc1cc(C(=O)c2c(N)sc3c2CCN(C(=O)NC2CCCCC2)C3)cc(OC)c1OC`: the negative-log IC50 (pIC50) (with L1210; in the experiment on FM3A; in [1]; in the experiment on CCRF-CEM) was < 5.00 in each case.

As to `COc1cc(C(=O)c2c(N)sc3c2CCN(C(=O)NCc2ccc(F)cc2)C3)cc(OC)c1OC`, the pIC50 (with L1210; in the experiment on FM3A; in [1]; with CCRF-CEM) was < 5.00 in each case.
